Test results from ChEMBL document CHEMBL4477161, “Facile Synthesis of Natural Alkoxynaphthalene Analogues from Plant Alkoxybenzenes” (J Nat Prod, 2016).
The source made the active and inactive calls.

What follows are compounds tested on Paracentrotus lividus (assay: In vivo antiproliferative activity in sea urchin embryos assessed as cleavage alteration at 2 uM measured after 2.5 to 5.5 hrs post fertilization).
Format: functional, organism-based
Outline: (§1)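 Fertilized sea urchin eggs, cultured at room temperature in filtered seawater with paddle agitation (60 rpm), were exposed as a monolayer (up to 2000 embryos/mL) 8−20 min after fertilization to 2-fold serial dilutions. Compounds came from 10 mM DMSO stocks diluted 10-fold in 96% EtOH, with final DMSO ≤0.05% and EtOH ≤1%. Cleavage alteration was scored microscopically at 2.5−5.5 h post-fertilization. The threshold concentration is the lowest dose giving 100% alteration.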
With COc1ccc(-c2cccc3c(OC)c(OC)c4c(c23)OCO4)cc1 the Activity was “Active”.
For COc1cc(-c2cccc3cc4c(cc23)OCO4)cc(OC)c1OC, the Activity was “Active”.
For COc1ccc(C(O)CC(O)Cc2cc(OC)c3c(c2OC)OCO3)cc1 (stereo not given), the Activity was “Active”.

Each compound was assayed on Paracentrotus lividus (assay: In vivo antiproliferative activity in sea urchin embryos assessed as cleavage alteration at 1 uM measured after 2.5 to 5.5 hrs post fertilization).
Format: functional, organism-based
Outline: as §1
COc1ccc(-c2cccc3c(OC)c(OC)c4c(c23)OCO4)cc1 was tested, and the Activity was “Active”.

The compounds below were run on Paracentrotus lividus (assay: In vivo antiproliferative activity in sea urchin embryos assessed as cleavage alteration at 4 uM measured after 2.5 to 5.5 hrs post fertilization).
Format: functional, organism-based
Outline: as §1
With COc1ccc(-c2cccc3c(OC)c(OC)c4c(c23)OCO4)cc1 the Activity was “Active”.
With COc1cc(-c2cccc3cc4c(cc23)OCO4)cc(OC)c1OC the Activity was “Active”.
In the case of COc1ccc(-c2cccc3cc4c(c(OC)c23)OCO4)cc1, the Activity is reported as “Active”.

These compounds were tested on Paracentrotus lividus (assay: In vivo antiproliferative activity in sea urchin embryos assessed as cleavage alteration up to 4 uM measured after 2.5 to 5.5 hrs post fertilization).
Format: functional, organism-based
Outline: as §1
With COc1ccc(C(=O)CC(O)Cc2ccc3c(c2)OCO3)cc1 (stereo not given) the Activity was “inactive”.
For COc1ccc(-c2cccc3c(OC)c4c(c(OC)c23)OCO4)cc1, the Activity was “inactive”.
In the case of COc1ccc(C(N)CC(O)Cc2cc(OC)c3c(c2OC)OCO3)cc1 (stereo not given), the Activity is reported as “inactive”.
In the case of COc1ccc(-c2cccc3cc(OC)c4c(c23)OCO4)cc1, the Activity is reported as “inactive”.
With COc1ccc(-c2cccc3c(OC)c(OC)c(OC)c(OC)c23)cc1 the Activity was “inactive”.
With COc1ccc(-c2cccc3cc4c(cc23)OCO4)cc1 the Activity was “inactive”.
With COc1ccc(C2CC(O)Cc3c(OC)c4c(c(OC)c32)OCO4)cc1 (stereo not given) the Activity was “inactive”.
With COc1ccc(C(=O)CC(O)Cc2cc(OC)c3c(c2)OCO3)cc1 (stereo not given) the Activity was “inactive”.
